Data on 13 compounds can be found in ChEMBL document CHEMBL1150585, “Phytotoxic compounds from Prionosciadium watsoni” (J Nat Prod, 2002).

Molecules are shown by their SMILES. Activity calls are given as the source filed them. The calls are words filed in the database; no cut-off is given here.

Assay [1] has as its system Echinochloa crus-galli. The assay can be described thus: Phytotoxicity against Echinochloa crus-galli assessed as inhibition of radicle elongation by petri dish bioassay. Format: functional, organism-based. An outline of the steps:
(§1)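 Petri dish germination and radicle elongation bioassay on seedlings at 28 °C. Pure compounds tested at 10, 50, 100 and 200 µg mL-1, with 2,4-D as positive control. IC50 derived by Probit analysis from percent radicle growth or germination inhibition; ANOVA (p < 0.05).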

The subject of assay [2] is Lemna aequinoctialis. Description: Phytotoxicity against Lemna paucicostata assessed as growth inhibition at 50 uM after 3 days relative to control. The conditions noted are these: 72 h, read-out: GI. It counts as functional. The method, boiled down:
(§2)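 Lemna culture of 10 colonies, three fronds each, in 3 mL half-strength Hunter's medium containing compound for 3 days (72 h). Percent growth inhibition is versus culture-medium control, as means of three replicates ± standard deviation; significance by Student's unpaired t-test.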

The test system of assay [3] is Lemna aequinoctialis. The assay can be described thus: Phytotoxicity against Lemna paucicostata assessed as chlorophyll reduction at 25 uM after 3 days by ultraviolet spectroscopy relative to control. Format: functional. Conditions: 72 h, read-out: GI. The method, boiled down:
(§3)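 Duckweed (Lemna) culture: 10 colonies of three fronds each in 3 mL half-strength Hunter's medium with compound, run 3 days. Afterwards plants are removed from medium, blotted and extracted overnight in the dark with 5 mL DMSO. Chlorophyll is expressed on fresh weight basis. Reduction is relative to culture-medium control, as means of three replicates ± standard deviation, with Student's unpaired t-test.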

The target of assay [4] is Calmodulin (Bos taurus) (UniProt P62157). The assay can be described thus: Binding affinity to bovine brain calmodulin assessed as modification of electrophoretic mobility at 0.033 ug/mL after 1.5 hrs by SDS-PAGE in presence of calcium chloride. The method, boiled down: (§4)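 Bovine brain and spinach calmodulin, 2 µg samples, pretreated 1.5 h at 30 °C with 1 mM CaCl2 and compound (0.033 µg/mL). Denaturing SDS-PAGE on 15% polyacrylamide gels in presence of Ca2+. Read-out is change in electrophoretic mobility relative to an untreated calmodulin lane.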

For assay [5], the system named is Lemna aequinoctialis. The assay can be described thus: Phytotoxicity against Lemna paucicostata assessed as growth inhibition at 25 uM after 3 days relative to control. It counts as functional. The conditions noted are these: 72 h, read-out: GI. An outline of the steps:
as §2

The test system of assay [6] is Lemna aequinoctialis. The assay can be described thus: Phytotoxicity against Lemna paucicostata assessed as chlorophyll reduction at 50 uM after 3 days by ultraviolet spectroscopy relative to control. Conditions: 72 h, read-out: GI. Format: functional. The method, boiled down: as §3
Assay [7] deals with Amaranthus hypochondriacus. Description: Phytotoxicity against Amaranthus hypochondriacus assessed as inhibition of radicle elongation by petri dish bioassay. Format: functional, organism-based. An outline of the steps:
as §1

For assay [8], the system named is Lemna aequinoctialis. Description: Phytotoxicity against Lemna paucicostata assessed as chlorophyll reduction at 100 uM after 3 days by ultraviolet spectroscopy relative to control. It counts as functional. The conditions noted are these: 72 h, read-out: GI. The method, boiled down:
as §3

The test system of assay [9] is Lemna aequinoctialis. Description: Phytotoxicity against Lemna paucicostata assessed as chlorophyll reduction at 12 uM after 3 days by ultraviolet spectroscopy relative to control. Format: functional. The conditions noted are these: 72 h. An outline of the steps:
as §3

Assay [10] relates to Lemna aequinoctialis. Description: Phytotoxicity against Lemna paucicostata assessed as growth inhibition at 12 uM after 3 days relative to control. Conditions: 72 h, read-out: GI. Format: functional. An outline of the steps:
as §2

The test system of assay [11] is Lemna aequinoctialis. The assay can be described thus: Phytotoxicity against Lemna paucicostata assessed as growth inhibition at 100 uM after 3 days relative to control. It counts as functional. The conditions noted are these: 72 h, read-out: GI. An outline of the steps:
as §2

The target of assay [12] is Calmodulin (Spinacia oleracea) (UniProt P04353). Description: Binding affinity to spinach calmodulin assessed as modification of electrophoretic mobility at 0.033 ug/mL after 1.5 hrs by SDS-PAGE in presence of calcium chloride. The method, boiled down:
as §4

For assay [13], the system named is Lemna aequinoctialis. The assay can be described thus: Phytotoxicity against Lemna paucicostata assessed as chlorophyll reduction at 200 uM after 3 days by ultraviolet spectroscopy relative to control. It counts as functional. Conditions: 72 h, read-out: GI. An outline of the steps: as §3
The subject of assay [14] is Lemna aequinoctialis. Description: Phytotoxicity against Lemna paucicostata assessed as growth inhibition at 200 uM after 3 days relative to control. Format: functional. Conditions: 72 h, read-out: GI. The method, boiled down: as §2

The IC50 is the concentration at which inhibition is half-maximal. Consider `C/C=C(/C)C(=O)O[C@@H]1Cc2c(ccc3ccc(=O)oc23)OC1(C)C` [JATAMANSIN], for which the results for the IC50 in assay [1] and in assay [7] were 863 µM and 260 µM, respectively. The inhibition of growth at 50 µM in assay [2] came to 47.6%; in assay [6], 12.8%. Moreover, the inhibition of growth at 25 µM worked out at 4.37% in [3] and 37.5% in assay [5]. Besides, the outcome in assay [4] and in [12] was Active. The results for the inhibition of growth at 100 µM in assay [8] and in assay [11] were 40.3% and 100%, respectively. In addition, the chlorophyll reduction at 12 µM in assay [9] is 5.94%. For the same compound, the inhibition of growth at 12 µM in assay [10] came out at 15.3%.
For the compound `C/C=C(/C)C(=O)O[C@@H]1Cc2c(cc3oc(C)cc(=O)c3c2OC)OC1(C)C`, the figures for the IC50 in assay [1] and in assay [7] were 26.4 µM and 143 µM, respectively. For the same compound, the outcome in [4] and in [12] was Active.
Consider `CCC(=O)O[C@@H]1c2c(ccc3ccc(=O)oc23)OC(C)(C)[C@@H]1OC(C)=O`, for which the IC50 in assay [1] amounted to 439 µM; in [7], 396 µM. The outcome in [4] and in [12] was Active.
On to `COc1c2c(cc3oc(C)cc(=O)c13)OC(C)(C)[C@H](OC(=O)C(C)C)C2`, for which the results for the IC50 in [1] and in assay [7] were 14.8 µM and 74.1 µM, respectively. In addition, the outcome in assay [4] and in assay [12] was Active.
As to `CO[C@H]1c2c(ccc3ccc(=O)oc23)OC(C)(C)[C@@H]1O`, the Activity entry in assay [1] and in [7] was “Dose-dependent effect” each time. Moreover, the figures for the IC50 in assay [1] and in assay [7] were 808 µM and 108 µM, respectively. Further, the outcome in assay [4] and in assay [12] was Active.
Regarding `COc1c2c(cc3oc(C)cc(=O)c13)OC(C)(C)[C@H](O)C2`, the Activity result in assay [1] and in assay [7] was “Dose-dependent effect” in each case. For the same compound, the IC50 was found to be 461 µM in assay [1] and 383 µM in assay [7]. Further, the outcome in assay [4] and in [12] was Active.
With `CC1(C)Oc2ccc3ccc(=O)oc3c2C[C@H]1O` [(+)-LOMATIN], the Activity result in [1] and in assay [7] was “Dose-dependent effect” each time. The 50% inhibitory concentration (IC50) in assay [1] was found to be 296 µM; in assay [7], 344 µM. Also, the outcome in assay [4] and in assay [12] was Active.
Consider `CC(C)C(=O)O[C@@H]1Cc2c(ccc3ccc(=O)oc23)OC1(C)C`, for which the results for the concentration for half-maximal inhibition (IC50) in assay [1] and in [7] were 169 µM and 237 µM, respectively. The values for the inhibition of growth at 50 µM in [2] and in assay [6] were 23.5% and 54.3%, respectively. Besides, the figures for the inhibition of growth at 200 µM in [13] and in assay [14] were 87.4% and 100%, respectively. In addition, the inhibition of growth at 25 µM in [3] came to 20%; in assay [5], 19.6%. For the same compound, the outcome in [4] and in [12] was Active. The figures for the inhibition of growth at 100 µM in assay [8] and in [11] were 84.9% and 58.8%, respectively.
As to `CC1(C)Oc2ccc3ccc(=O)oc3c2[C@@H](O)[C@H]1O`, the IC50 was determined as 439 µM in [1] and 361 µM in [7].
As for `C/C=C(/C)C(=O)O[C@@H]1[C@H](O)c2c(ccc3ccc(=O)oc23)OC1(C)C`, the IC50 in assay [1] was 155 µM; in [7], 262 µM. The outcome in assay [4] and in assay [12] was Active.
For the compound `CO[C@@H]1c2c(ccc3ccc(=O)oc23)OC(C)(C)[C@@H]1O`, the Activity entry in assay [1] and in [7] was “Dose-dependent effect” throughout. Moreover, the IC50 in [1] was 6.19 µM; in [7], 325 µM. Moreover, the result in assay [4] and in assay [12] was Active.
Take `CC(=O)O[C@@H]1[C@H](OC(=O)C(C)C)c2c(ccc3ccc(=O)oc23)OC1(C)C` [SERAVSHANIN]: the figures for the concentration for half-maximal inhibition (IC50) in assay [1] and in assay [7] were 162 µM and 402 µM, respectively. The result in assay [4] and in assay [12] was Active.
As for `CC(C)C(=O)O[C@@H]1c2c(ccc3ccc(=O)oc23)OC(C)(C)[C@@H]1O`, the figures for the IC50 in [1] and in assay [7] were 595 µM and 189 µM, respectively. Besides, the outcome in [4] and in assay [12] was Active.
